# Screens (PubChem)
# Rev-erbA mod – Rev-erb alpha (human) modulation; P20393; Rev-erbα–FITC-DNA binding, fluorescence polarization, 90 min; activity, % at 10 µM; hit rate 0.79% among 370,000; AID 1259318;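 active = activity above about 14%, limit read from the data; passing the limit was not always enough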
# Target sequence (P20393 whole entry, looked up): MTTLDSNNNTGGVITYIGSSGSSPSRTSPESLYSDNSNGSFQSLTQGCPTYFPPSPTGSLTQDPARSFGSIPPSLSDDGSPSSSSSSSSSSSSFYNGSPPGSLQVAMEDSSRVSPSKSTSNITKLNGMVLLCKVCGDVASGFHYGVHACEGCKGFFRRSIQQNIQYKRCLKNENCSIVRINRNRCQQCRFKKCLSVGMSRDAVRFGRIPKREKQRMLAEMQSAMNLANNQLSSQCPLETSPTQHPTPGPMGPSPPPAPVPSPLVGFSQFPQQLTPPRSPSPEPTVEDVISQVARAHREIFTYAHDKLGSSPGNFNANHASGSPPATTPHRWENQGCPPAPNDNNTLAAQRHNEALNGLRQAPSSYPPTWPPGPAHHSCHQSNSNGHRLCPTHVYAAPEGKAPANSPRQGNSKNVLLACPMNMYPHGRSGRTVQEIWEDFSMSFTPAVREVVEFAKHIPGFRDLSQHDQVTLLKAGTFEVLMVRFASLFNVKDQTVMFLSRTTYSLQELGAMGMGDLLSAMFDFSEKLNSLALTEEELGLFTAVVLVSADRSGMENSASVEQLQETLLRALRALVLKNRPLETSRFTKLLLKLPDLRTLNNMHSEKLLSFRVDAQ
# NR2E3 ag-1 – human photoreceptor-specific nuclear receptor agonism; CHO-S Gal4-NCOR/VP16-NR2E3 two-hybrid, luciferase; inhibition of corepressor binding, % at 3.98 µM; hit rate 0.35% among 360,000; AID 602229;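 active = inhibition above the mean of all tested compounds plus 3 SD, cut at about 70% in these data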;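 note: higher means lower luciferase signal from less NR2E3 corepressor binding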
# PG9 binder – small molecules binding HIV-1 gp120 antibody PG9 | TR-FRET gp120-PG9 antibody binding | inhibition, % at 6.7 µM | hit rate 0.43% among 360,000; in the data active = inhibition above about 8.5%
# NR2E3 ag-2 – NR2E3 (human) agonism | GST-NR2E3/biotin-RetCOR TR-FRET, 1536-well | inhibition of corepressor binding, % at 4.78 µM | hit rate 0.12% among 320,000 | Q9Y5X4 | AID 2300;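 active = percent inhibition above the cutoff of mean plus 3 SD of all tested compounds, set per screening campaign, cut at about 20% in these data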
#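 Material: NR2E3–RetCOR corepressor complex | Quantity: 1.35 nM GST-tagged NR2E3 final | Schedule: 5 h at 4 °C | Replication: Singlicate compound wells | Reagent: RetCOR corepressor, biotinylated, 7 nM | Controls: Biotin wells as high control, 0.6% DMSO wells as low control | Signal: TR-FRET, Eu(K)-anti-GST donor, streptavidin-D2 acceptor, ex 340, em 617/671 nm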
# Rev-erbA confirm – Rev-erb alpha (human) modulation, hit confirmation | hit rate 61% among 3,000 | AID 1259319 | shares compounds with Rev-erbA mod | activation, % at 25 µM | Rev-erb alpha FITC-DNA binding, fluorescence polarization, 90 min;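 active = activation at or above a set limit, or at least 3 SD above the negative control mean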
# RORg DNA counter – RORgamma DNA-binding activity, dose-response counter-screen | shares compounds with Rev-erbA mod | purified RORgamma protein-FITC-DNA binding, fluorescence polarization | IC50, µM | hit rate 8% among 910 | AID 1259320;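 active = Compounds whose fitted half-maximal concentration for disrupting protein-DNA binding is below 10 micromolar; the record names Rev-erb in its text, so the target is in doubt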
# Numbers stand for hits; - = inactive; . = no result given. Most compounds without a hit are left out; they make up all but 1.4% or so of the library.
SMILES,Rev-erbA mod,NR2E3 ag-1,PG9 binder,NR2E3 ag-2,Rev-erbA confirm,others
CC[n+]1c(/C=C/c2c[nH]c3ccccc23)ccc2cc(C)ccc21,126,.,-,.,102,RORg DNA counter=-
COc1ccc(Cn2c(=O)[nH]c3cc(C(=O)NCCCOC(C)C)ccc3c2=O)cc1,-,-,-,-,.,
O=c1c2ccccc2n2c(-c3ccc(F)cc3)nnc2n1Cc1ccccc1,24,-,-,-,35,RORg DNA counter=-
O=C(CSc1nc(-c2ccccc2F)nc2nc[nH]c12)Nc1c(Cl)cc(Cl)cc1Cl,38.0,.,-,-,-,
CCN(CC)c1ccc2cc(NC(=O)CCC(=O)O)c(=O)oc2c1,-,-,-,-,.,
CC(=O)Nc1cccc(NC(=O)CSc2nnc3ccccn23)c1,-,-,-,.,.,
NC(=O)c1c(NC(=O)c2ccccc2)sc2c1CCC2,-,-,-,-,.,
CC1CC(=O)N(c2ccc(NCCc3ccc(O)cc3)c([N+](=O)[O-])c2)C1=O (centres undefined),18.9,-,-,-,-,
CCN(CC)c1ccc2cc(-c3nnc(-c4ccncc4)o3)c(=O)oc2c1,59,-,-,.,30,
CCN(CC)c1ccc2cc(C(N)=O)c(=N)oc2c1,55,-,-,-,24,
COc1ccc(OC)c2sc(NC(=O)c3ccc(S(=O)(=O)N(C)C)cc3)nc12,-,-,-,-,.,
CCOC(=O)Cn1c(=NC(=O)c2cccs2)sc2cc(C(=O)OC)ccc21,85,-,-,-,75,RORg DNA counter=-
Cc1ccc(CNC(=O)COC(=O)C2CCN(S(=O)(=O)c3cccs3)CC2)cc1,-,-,-,-,.,
CCCCn1c(N)c(N(CC(C)C)C(=O)C2CC(=O)N(CCc3ccccc3)C2)c(=O)[nH]c1=O (centres undefined),12.4,-,-,-,-,
O=C(NCc1cc(C(F)(F)F)ccc1Cl)c1cccc2c1C(=O)c1ccc(Cl)cc1S2(=O)=O,31.7,.,-,.,49.5,RORg DNA counter=-
CN1C(=O)c2cccc(NCCCN3C(=O)c4ccccc4C3=O)c2C1=O,46.2,-,-,-,19.1,
CCN(CC)C(=O)c1ccc(/C=C/c2c[nH]c3ccccc23)[n+](C)c1,45,-,-,-,50,RORg DNA counter=-
COc1ccc(N2C(=O)C3CCCN3C2=S)cc1 (centres undefined),-,-,-,-,.,
CCOC(=O)c1cn2nc(SCc3ccccc3)nc2nc1C,-,-,-,-,.,
Cc1ccc(-c2csc3nc(CN(C)Cc4ccccc4)[nH]c(=O)c23)cc1,-,-,-,-,.,
CCN(CC)c1ccc2nc3c4ccccc4c(=O)cc-3oc2c1,-,.,-,.,.,
O=C1CN(c2nc(-c3ccccc3)c3cc(Cl)ccc3n2)c2ccccc2N1,31.9,-,-,-,-,
Cc1ccc(C)c2nc(SCC(=O)NCc3cccs3)c(C#N)cc12,-,-,-,-,.,
CCc1cccc(C)c1NC(=S)NCC(c1cccnc1)N(C)C (centres undefined),-,-,-,-,.,
Cc1c(N2C(=O)/C(=C/c3ccc(N(C)C)cc3)N(C)C2=S)c(=O)n(-c2ccccc2)n1C,22.5,-,-,.,19.0,
SMILES,Rev-erbA mod,NR2E3 ag-1,PG9 binder,NR2E3 ag-2,Rev-erbA confirm,others
CCOC(=O)c1ccc2c(c1)sc(=NC(=O)c1ccco1)n2CCOC,35,-,-,-,25,
CCSC1=C(C#N)C2(CCCCC2)C2=C(CC(C)(C)CC2=O)N1,22.3,-,-,-,-,
Cc1ccc(-c2nn3c(C)nnc3s2)cc1NCc1c(F)cccc1Cl,23,-,-,-,-,
COCCN=C1OC(=O)N2C(=O)C3=C4[C@@H](C[C@H]5C(=O)N(c6ccccc6)C(=O)[C@H]5[C@H]4[C@@]12Cc1ccccc1)[C@H]1C(=O)N(c2ccccc2)C(=O)[C@H]1[C@H]3C,-,-,-,-,.,
C/C(=N\O)c1ccc2c(c1)OCCO2,-,-,-,-,.,
CCCCn1c(NS(=O)(=O)c2ccccc2)c(S(=O)(=O)c2ccc(C)cc2)c2nc3ccccc3nc21,-,-,-,-,.,
CCOC(=O)c1sc(NC(=O)CN2C(=O)NC3(CCCCCCC3)C2=O)c(C(=O)OCC)c1C,28.2,-,-,-,-,
O=C(c1ccccc1F)N(Cc1ccc2c(c1)OCO2)Cc1cc2cc3c(cc2n2nnnc12)OCO3,34.0,-,-,-,-,
CCN(CC)c1ccc2cc(C(C)=O)c(=O)oc2c1,36,-,-,-,-,
CCOC(=O)c1sc(NC(=O)CSc2nc(C)cc(C)c2C#N)c(C#N)c1C,23.6,-,-,-,-,
C[C@@H]1CN([C@@H](C)CO)C(=O)c2cc(Br)cnc2O[C@H]1CN(C)S(=O)(=O)c1cccs1,-,-,-,.,.,
O=C(CN(c1ccc(F)cc1)S(=O)(=O)c1ccc2c(c1)OCCO2)NCc1cccnc1,-,-,-,-,.,
CC(=O)NC(=S)Nc1ccc(NC(=S)NC(=O)/C=C/c2ccco2)cc1,-,-,-,-,.,
O=S(=O)(NC1CC1)c1ccc(S(=O)(=O)N(Cc2ccccn2)C2CC2)cc1,-,-,-,-,.,
COc1cc(OC)cc(-n2c3nc4ccccc4nc3c3c(=O)n(CC4CCCO4)cnc32)c1 (centres undefined),299.8,.,-,-,142.4,RORg DNA counter=-
CCOC(=O)c1c(NC(=O)C2CCCO2)sc(C(N)=O)c1C (centres undefined),-,-,-,-,.,
COc1ccccc1C(=O)N1[C@@H](C(C)C)COc2cc(Br)ccc2S1(=O)=O,-,-,-,.,.,
Cc1nn(CC(=O)NCc2cccc3ccccc23)c(=O)c2ccccc12,-,-,-,-,.,
CCN(CC)c1ccc(C=C2SC(=S)NC2=O)cc1,38.8,-,-,.,29.6,RORg DNA counter=-
COC(=O)c1cccc(C23CC4(C2)[C@H](CN(C)[C@@H]4c2ccccc2)C3c2ccccc2)c1 (some centres undefined),22.1,-,-,-,41.4,
CCN(CC)c1ccc2cc(C=O)c(=O)oc2c1,90,-,-,-,74,RORg DNA counter=-
Cc1ccccc1NC(=O)Cc1nc(COC(=O)c2cc(Cl)ccc2O)cs1,19,-,-,-,-,
COCCC(=O)N1CCC(Oc2ccc(C(=O)N3CCCCC3COC)cc2)CC1 (centres undefined),-,-,-,-,.,
Cc1cc2cc(CN(Cc3ccc4c(c3)OCO4)C(=O)c3cnccn3)c3nnnn3c2cc1C,-,-,-,-,.,
Clc1ccc(Oc2cnns2)c(Cl)c1,-,-,-,-,.,
C[C@H](O)Cc1cn(-c2cc3cc(C#Cc4ccsc4)ccc3oc2=O)nn1,18,-,-,-,-,
CC(=O)c1cc(C#N)c(NCc2cc(-c3ccccc3)no2)nc1C,26.4,-,-,-,18.2,
